Yeast life ext: compounds extending yeast replicative lifespan, primary screen, S. cerevisiae, OD615; S. cerevisiae growth with nicotinamide; deaD strain in restrictive glucose medium; inhibition of the nicotinamide effect, % at 10 µM; 0.68% of 130,000 active; AID 775, 2007;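 active = inhibition above a set limit, placed 3 SD over the median of all compounds, cut at about 26% in these data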;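 note: 0% = nicotinamide-treated wells and 100% = cells grown without nicotinamide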
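assay system = DeaD-strain S. cerevisiae | measured by = absorbance at 615 nm | probe or stimulus = nicotinamide 1.5 mM | buffer or medium = CSMM-D glucose medium, restrictive | times = 48 h at 30 °C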
Yeast growth inh: growth inhibitors of yeast BB579 in restrictive medium, primary screen, yeast lifespan-shortening project, S. cerevisiae; 0.51% of 140,000 active; inhibition, % at 10 µM; OD615, 48 h;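 active = inhibition above a set limit, 3 SD over the mean compound inhibition, cut at about 44% in these data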
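Detection: OD615 turbidity measurement; Material: Saccharomyces cerevisiae DeaD strain BB579, replicative lifespan model yeast; Timing: 48 h exposure, 30 °C; Doses: single 10 µM dose; Medium: CSMM-D restrictive synthetic medium containing dextrose (glucose); Controls: amphotericin B at 10 µg/mL as positive control.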
Measles CPE: compounds protecting cells from measles virus cytopathic effect, primary screen, measles RdRp inhibitor project, single point, MLSMR library, absorbance; 1.5% of 140,000 active; protection (pct of control), % at 4 µM; AID 841, 2007; Measles virus-infected cells, CPE protection; in the data active = protection mostly above about 24%, no sharp cut-off; inactive = mostly below about 26%
RAM network inh: inhibitors of the yeast RAM network, primary screen, dse1pr::URA3 reporter, 5-FOA selection; S. cerevisiae dse1pr::URA3 reporter, 5-FOA growth OD615, 2 d; analog-sensitive cbk1-as2 kinase mutant strain; inhibition, % at 50 µM; 1.8% of 190,000 active; AID 868, 2007;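 active = inhibition above a set limit, 3 SD over mean compound inhibition, cut at about 8.4% in these data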;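 note: 0% = DMSO-only wells with no growth and 100% = 10 µM 1-NA-PP1 full growth; inhibition rescues growth on 5-FOA so higher OD means more RAM inhibition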
* = called active by the depositor; · = no result given. Most compounds without a hit are left out; they make up all but 3.6% or so of the library.

SMILES	Yeast life ext	Yeast growth inh	Measles CPE	RAM network inh
CCN(CC)S(=O)(=O)c1ccc(C)c(NC(=O)CNCCN(C(C)C)C(C)C)c1	·	·	·	0.5
CCCOC(=O)c1ccc(NC(=O)/C=C/c2cccs2)cc1	-6.3	-33.9	29.6	10.0*
Cc1cc(C)c2nc(NNC(=O)c3ccc(S(=O)(=O)N4CCc5ccccc5C4)cc3)sc2c1	1.3	31.0	5.5	1.8
COc1ccc(CNC(=O)c2csc(Cc3ccccc3)n2)cc1	14.3	-33.0	14.4	0.7
O=C(NCC(c1cccs1)N1CCOCC1)c1ccccc1NS(=O)(=O)c1cccc([N+](=O)[O-])c1 (configuration not stated)	3.3	5.3	31.6*	-0.1
COc1ccccc1OCCCCCc1c(C)n[nH]c1C	-10.2	-31.3	4.3	1.1
Cc1nc(SCC2(C)CC2(Cl)Cl)n[nH]1 (configuration not stated)	·	·	·	0.6
CCOc1ccc(C(=O)CC(NCc2cccs2)C(=O)O)cc1 (configuration not stated)	·	·	·	0.5
FC(F)(F)c1ccc(C2Nc3cccc4cccc(c34)N2)cc1	·	·	·	3.9
CCCCN(CCCC)c1ccc(C(=O)c2ccccc2C(=O)O)c(O)c1	34.1*	-41.3	21.9	4.0
COc1ccccc1CNC(=O)C1(NC(=O)Nc2ccc(C)cc2)CCCCC1	·	·	·	1.6
CCC(C)Oc1nc2ccccc2nc1NS(=O)(=O)c1ccccc1 (configuration not stated)	26.0*	-38.7	7.3	3.4
O=C(Cc1cccs1)Nc1nc2c(s1)CCCC2	-14.3	-22.7	92.5*	-0.7
C#CCNC(=O)C1=C[C@H](c2csc3ccccc23)C[C@H](OCc2ccc(CO)cc2)O1	·	·	·	8.5*
CCCCCCSc1nc(O)c(C2OC(=O)c3c2ccc(OC)c3OC)c(=O)n1-c1ccccc1 (configuration not stated)	1.8	-25.8	14.3	8.6*
O=C(O)CCCN=CC1=C(O)CNC1=O	·	·	·	2.6
COCCNC(=O)c1ccc(N(C)S(=O)(=O)c2ccc(OC)c(OC)c2)cc1	-13.1	-5.6	67.8*	1.2
O=C(CCN1C(=O)c2ccccc2S1(=O)=O)Nc1nc2c(s1)CCCC2	-20.0	-37.0	23.9*	1.5
COc1cccc(C(=O)NN/C(C)=C/C(=O)C(F)(F)C(F)(F)C(F)(F)F)c1	10.2	-24.8	9.1	3.5
CC(=O)N(C(C)=O)c1c(C#N)c(C)n(-c2ccccc2)c1C(=O)c1ccccc1	32.0*	-52.2	6.0	3.8
Cc1cccc(CSc2cccc3cccnc23)c1	-11.6	95.6*	4.4	-1.4
CCCCc1ccc(NC(=S)Nc2ccc(Nc3ccc(OC)cc3)cc2)cc1	-5.2	55.5*	5.7	7.1
CC(C)CCn1c(Cl)nc2c1c(=O)n(C)c(=O)n2C	-2.1	28.3	31.2	-0.1
CCCn1c(SCC(=O)Nc2ccccc2C(=O)OC)nc2c1c(=O)n(C)c(=O)n2C	1.2	-27.5	23.1	7.8
COc1ccccc1CNC(=O)CCC(=O)Nc1nnc(C)s1	-4.8	-0.7	51.3*	1.8
SMILES	Yeast life ext	Yeast growth inh	Measles CPE	RAM network inh
CCCSc1cc(NCCOC(=O)CCC)c([N+](=O)[O-])c2nonc12	28.3*	2.3	10.7	5.2
Cc1ccc(N2C(=O)CC(Cc3cc(C)cc(C)c3)C2=O)cc1 (configuration not stated)	·	·	·	1.1
O=C(C1=C[C@H](c2csc3ccccc23)C[C@H](OCCCCO)O1)N1CCN(Cc2ccccc2)CC1	·	·	·	3.6
CCOc1ccccc1NC(=O)CN(c1ccc(OC)cc1OC)S(=O)(=O)c1ccccc1[N+](=O)[O-]	·	·	·	5.0
CC/C(=C1/C(=O)CC(C)(C)C(C(=O)OC)C1=O)N1CCCC1 (configuration not stated)	29.8*	-21.2	19.2	0.8
Cc1csc(SCC(=O)NC23CC4CC(CC(C4)C2)C3)n1	39.0*	-59.2	13.9	0.4
Cc1cc(C)n(C(=O)CCCn2cc([N+](=O)[O-])cn2)n1	·	·	·	0.6
COc1cc(/C=C(/C#N)c2ccccc2F)ccc1OCc1ccccc1	3.0	-25.8	34.8	10.4*
O=C(CSC(=S)N1CCOCC1)Nc1nc(=O)c2ccccc2s1	8.8	-34.1	25.6	3.9
CC(=C\C(=O)O)/C(=C/c1ccc(C)o1)C(=O)O	-4.3	-22.4	2.2	2.6
CCOC(=O)N1CCN(CC(O)COc2cc(C)ccc2C(C)C)CC1 (configuration not stated)	5.6	-11.1	29.9*	3.2
COC(=O)c1ccc(-c2ccco2)n1Cc1nc(-c2ccc(OC)c(OC)c2)oc1C	-1.9	-78.2	15.9	8.4*
C#Cc1ccc([C@@H]2C=C(C(=O)OCC=C)O[C@H](OCc3ccc(CO)cc3)C2)cc1	·	·	·	10.3*
CCCCSCCCNC(=O)Nc1ccc(C)c(C)c1	·	·	·	-0.4
O=C(O)c1ccc(NC(CSCc2ccccc2F)C(=O)O)c([N+](=O)[O-])c1 (configuration not stated)	3.6	-14.7	5.3	-0.5
COc1ccccc1OCC(=O)Sc1ccc(C)cc1	-8.0	-21.1	3.9	-1.4
Cc1ccc(C)c(SCC(=O)Nc2cccnc2Cl)c1	·	·	·	3.3
Clc1ccc(COc2ccccc2CNCc2cccnc2)cc1	48.6*	-14.3	2.5	1.5
COC(=O)C1=C(C)N=c2s/c(=C/c3ccoc3)c(=O)n2C1c1ccccc1 (configuration not stated)	-3.1	-23.6	21.6	2.8
Cn1c(=O)n(C)c2cc(NS(=O)(=O)c3cccs3)ccc21	·	·	·	2.4
COc1cccc(/C=C/C(=O)OCC(=O)NCC2CCCO2)c1OC (configuration not stated)	-5.8	-13.3	10.8	0.4
COc1ccc(-c2[nH]ncc2-c2ccc(Cl)cc2)c(O)c1	-36.9	73.4*	6.6	-1.9
NC1=NC(=O)/C(=C\c2cc([N+](=O)[O-])ccc2Cl)S1	·	·	·	1.3
COCCN(CCOC)S(=O)(=O)c1ccc(C(=O)Nc2sc3c(c2C(N)=O)CCCCC3)cc1	40.0*	-33.9	9.8	0.1
O=C(COc1cccnc1[N+](=O)[O-])Nc1cccc(S(=O)(=O)N2CCOCC2)c1	·	·	·	0.9
SMILES	Yeast life ext	Yeast growth inh	Measles CPE	RAM network inh
CCN(CC)c1ccc(C(=O)OCc2c(C)noc2C)cc1	·	·	·	0.7
Cc1cccc(C2NC(c3cccc(C)c3)C([N+](=O)[O-])C(C)(C)C2[N+](=O)[O-])c1 (configuration not stated)	1.9	-30.8	4.8	3.9
CCOc1ccccc1NC1=C(Cl)C(=O)N(c2ccccc2)C1=O	-1.3	-44.0	23.1	2.6
Cc1ccc2nc(-c3ccc(NS(=O)(=O)c4ccc(F)cc4)cc3)sc2c1	-7.2	90.7*	10.0	4.3
CC(=O)C(=Cc1ccc(C(=O)O)cc1)C(C)=O	·	·	·	2.6
O=C(CNc1ccccc1)N/N=C/c1c[nH]c2ccccc12	-7.1	-20.2	4.1	0.4
